Experimental data published in ChEMBL document CHEMBL1287681, “Tetrahydrocarboline analogs as MCH-1 antagonists” (Bioorg Med Chem Lett, 2010).
Values after ≈ are worked out from the molar mass of the structure shown.

Tests used:
[1] = biological target: T1, Melanin-concentrating hormone receptor 1 (Homo sapiens, UniProt Q99705); assay: Displacement of [3H]4-(benzyloxy)-1-(1-(2-(pyrrolidin-1-yl)ethyl)-1H-indazol-5-yl)pyridin-2(1H)-one from MCH-1 receptor expressed in CHO-K1 cells; assay type: cell-based
T1 sequence (Q99705 whole entry): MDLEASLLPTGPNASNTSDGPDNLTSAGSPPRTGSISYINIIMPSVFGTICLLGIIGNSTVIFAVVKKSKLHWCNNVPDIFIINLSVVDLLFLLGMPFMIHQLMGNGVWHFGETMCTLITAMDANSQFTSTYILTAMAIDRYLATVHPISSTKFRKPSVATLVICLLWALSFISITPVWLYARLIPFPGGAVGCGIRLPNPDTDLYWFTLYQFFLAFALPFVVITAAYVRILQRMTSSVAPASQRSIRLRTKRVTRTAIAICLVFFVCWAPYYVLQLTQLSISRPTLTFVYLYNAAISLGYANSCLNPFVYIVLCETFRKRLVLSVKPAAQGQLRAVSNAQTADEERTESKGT
How it was run: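 Membranes from stable CHO-K1 cells expressing human MCH-1 receptor (8.92 µg protein) incubated 60 min at 25 °C with 1.4 nM tritiated indazolyl-pyridinone radioligand ± test compound in 50 mM Tris–HCl, pH 7.4. Nonspecific binding defined with 50 µM of a piperazinylpropyl urea ligand. Values are means of at least two determinations, each within 40% of the mean.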

[2] = biological target: Cytochrome P450 3A4 (Homo sapiens, UniProt P08684); assay: Inhibition of CYP3A4; assay type: ADME
Sequence of Cytochrome P450 3A4 (P08684 whole entry): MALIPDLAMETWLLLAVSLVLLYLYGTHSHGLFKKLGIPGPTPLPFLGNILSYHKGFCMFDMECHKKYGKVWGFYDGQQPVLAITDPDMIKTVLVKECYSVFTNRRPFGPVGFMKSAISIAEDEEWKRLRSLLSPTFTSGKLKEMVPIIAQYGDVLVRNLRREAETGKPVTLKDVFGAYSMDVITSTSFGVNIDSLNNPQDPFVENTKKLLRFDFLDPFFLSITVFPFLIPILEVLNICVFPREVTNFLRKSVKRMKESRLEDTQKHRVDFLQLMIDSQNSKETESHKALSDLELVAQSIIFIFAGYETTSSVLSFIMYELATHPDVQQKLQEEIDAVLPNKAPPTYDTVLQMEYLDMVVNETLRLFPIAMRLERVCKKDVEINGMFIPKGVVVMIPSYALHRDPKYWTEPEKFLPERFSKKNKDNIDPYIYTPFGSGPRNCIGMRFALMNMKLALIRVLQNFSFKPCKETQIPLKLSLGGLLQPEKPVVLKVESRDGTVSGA

[3] = Stability in human liver microsome assessed as compound remaining after 1 hr; assay type: ADME; settings: liver microsomes, read-out: Stability
How it was run: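 Human liver microsome incubation; percentage of parent remaining after 1 h.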

[4] = biological target: T2, Cytochrome P450 1A2 (Homo sapiens, UniProt P05177); assay: (§1) Inhibition of CYP1A2; assay type: ADME
T2 sequence (P05177 whole entry): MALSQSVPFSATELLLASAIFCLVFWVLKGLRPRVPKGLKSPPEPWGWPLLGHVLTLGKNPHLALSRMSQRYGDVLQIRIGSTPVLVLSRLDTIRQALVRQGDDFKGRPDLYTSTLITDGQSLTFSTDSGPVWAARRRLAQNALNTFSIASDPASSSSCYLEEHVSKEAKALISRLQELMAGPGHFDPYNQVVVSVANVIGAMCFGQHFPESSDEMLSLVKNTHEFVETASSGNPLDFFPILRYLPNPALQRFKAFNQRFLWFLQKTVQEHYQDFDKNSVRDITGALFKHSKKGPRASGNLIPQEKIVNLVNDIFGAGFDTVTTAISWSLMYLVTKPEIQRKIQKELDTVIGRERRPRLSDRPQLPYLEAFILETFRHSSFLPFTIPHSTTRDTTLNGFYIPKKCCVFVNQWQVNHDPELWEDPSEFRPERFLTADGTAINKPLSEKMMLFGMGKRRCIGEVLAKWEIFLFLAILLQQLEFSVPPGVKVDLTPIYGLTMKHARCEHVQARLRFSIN

[5] = biological target: Cytochrome P450 2D6 (Homo sapiens, UniProt P10635); assay: Inhibition of CYP2D6; assay type: ADME
Sequence of Cytochrome P450 2D6 (P10635 whole entry): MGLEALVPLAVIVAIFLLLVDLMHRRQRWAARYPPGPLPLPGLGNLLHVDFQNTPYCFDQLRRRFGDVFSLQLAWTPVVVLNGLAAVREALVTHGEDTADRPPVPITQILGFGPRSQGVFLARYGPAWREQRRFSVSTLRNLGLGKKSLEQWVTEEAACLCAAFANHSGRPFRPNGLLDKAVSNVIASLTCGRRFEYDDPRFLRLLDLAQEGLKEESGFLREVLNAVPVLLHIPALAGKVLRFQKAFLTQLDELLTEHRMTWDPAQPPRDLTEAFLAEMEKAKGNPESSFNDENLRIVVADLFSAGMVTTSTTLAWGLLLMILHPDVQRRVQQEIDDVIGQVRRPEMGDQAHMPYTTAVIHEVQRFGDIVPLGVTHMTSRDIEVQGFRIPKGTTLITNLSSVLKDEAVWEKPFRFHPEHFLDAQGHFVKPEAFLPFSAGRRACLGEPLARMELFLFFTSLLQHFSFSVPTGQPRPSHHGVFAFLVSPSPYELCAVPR

[6] = Aqueous solubility of the compound in PBS buffer at pH 7.4 after 24 hrs; assay type: physicochemical
How it was run: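 Solubility measured in PBS at pH 7.4 after a 24 h equilibration period.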

[7] = biological target: Cytochrome P450 2C9 (Homo sapiens, UniProt P11712)
Sequence of Cytochrome P450 2C9 (P11712 whole entry): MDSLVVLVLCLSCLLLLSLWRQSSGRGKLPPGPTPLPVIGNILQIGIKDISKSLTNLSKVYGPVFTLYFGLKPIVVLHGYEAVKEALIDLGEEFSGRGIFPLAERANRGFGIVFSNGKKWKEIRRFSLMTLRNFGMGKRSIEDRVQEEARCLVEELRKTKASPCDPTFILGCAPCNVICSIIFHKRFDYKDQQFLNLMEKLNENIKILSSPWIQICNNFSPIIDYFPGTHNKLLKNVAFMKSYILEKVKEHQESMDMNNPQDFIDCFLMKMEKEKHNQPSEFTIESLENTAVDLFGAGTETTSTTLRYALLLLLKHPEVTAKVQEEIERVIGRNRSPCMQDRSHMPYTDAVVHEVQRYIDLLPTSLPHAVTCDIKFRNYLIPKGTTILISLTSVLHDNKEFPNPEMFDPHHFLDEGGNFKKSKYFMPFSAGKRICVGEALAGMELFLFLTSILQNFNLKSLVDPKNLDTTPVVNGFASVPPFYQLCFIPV

[8] = biological target: Cytochrome P450 2C19 (Homo sapiens, UniProt P33261)
Sequence of Cytochrome P450 2C19 (P33261 whole entry): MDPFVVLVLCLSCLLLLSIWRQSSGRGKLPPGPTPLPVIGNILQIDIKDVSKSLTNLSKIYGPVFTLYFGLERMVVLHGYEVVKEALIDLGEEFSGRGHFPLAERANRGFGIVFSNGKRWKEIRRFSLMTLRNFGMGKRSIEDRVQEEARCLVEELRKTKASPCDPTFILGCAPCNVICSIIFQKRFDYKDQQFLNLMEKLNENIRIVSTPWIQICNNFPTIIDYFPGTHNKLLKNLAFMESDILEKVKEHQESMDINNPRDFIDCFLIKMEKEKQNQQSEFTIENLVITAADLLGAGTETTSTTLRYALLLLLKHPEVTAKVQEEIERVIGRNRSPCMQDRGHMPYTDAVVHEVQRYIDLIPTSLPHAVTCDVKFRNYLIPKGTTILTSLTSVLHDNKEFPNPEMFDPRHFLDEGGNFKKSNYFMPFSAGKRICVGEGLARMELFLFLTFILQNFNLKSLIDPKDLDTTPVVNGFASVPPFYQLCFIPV

[9] = Half life in human liver microsome; assay type: ADME; settings: liver microsomes
How it was run: (§2)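 Half-life in mouse or human liver microsomes, reported in min.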

[10] = biological target: T3, Cytochrome P450 2B6 (Homo sapiens, UniProt P20813); assay: Inhibition of CYP2B6; assay type: ADME
T3 sequence (P20813 whole entry): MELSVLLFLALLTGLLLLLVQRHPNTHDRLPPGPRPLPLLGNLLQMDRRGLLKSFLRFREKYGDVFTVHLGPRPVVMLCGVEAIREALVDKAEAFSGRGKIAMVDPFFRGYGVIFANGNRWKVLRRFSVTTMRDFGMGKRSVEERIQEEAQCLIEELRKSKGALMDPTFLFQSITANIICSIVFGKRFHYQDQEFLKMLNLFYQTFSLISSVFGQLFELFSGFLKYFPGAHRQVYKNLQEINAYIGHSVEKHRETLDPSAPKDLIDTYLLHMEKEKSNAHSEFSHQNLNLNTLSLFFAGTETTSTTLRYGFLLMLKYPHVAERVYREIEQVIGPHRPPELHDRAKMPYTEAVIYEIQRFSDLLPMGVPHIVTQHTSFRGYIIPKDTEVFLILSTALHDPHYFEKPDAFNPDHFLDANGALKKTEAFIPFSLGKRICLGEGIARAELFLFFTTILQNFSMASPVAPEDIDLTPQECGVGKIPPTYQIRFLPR

[11] = Drug level in DIO mouse brain at 30 mg/kg, po after 6 hrs; assay type: ADME, organism-based; set-up: dose 30 mg/kg, route oral; settings: read-out: Drug uptake
How it was run: (§3)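 DIO mice given 30 mg/kg orally. Plasma (ng/mL) and brain (ng/g) concentrations measured 6 h post dose; AUC determined from 0 to 6 h.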

[12] = AUC (0 to 6 hrs) in DIO mouse at 30 mg/kg, po; assay type: ADME, organism-based; set-up: time < 6 hr, dose 30 mg/kg, route oral; settings: plasma; how it was run: as §3
[13] = Ionisation constant for the compound; assay type: physicochemical
[14] = Plasma protein binding in DIO mouse at 30 mg/kg, po; assay type: ADME, organism-based; set-up: dose 30 mg/kg, route oral; settings: read-out: PPB (converted)
How it was run: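 Mouse plasma protein binding determined by ultrafiltration.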

[15] = biological target: T1, Melanin-concentrating hormone receptor 1; assay: Antagonist activity at MCH-1 receptor; assay type: functional
How it was run: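 Functional antagonism read as Ca2+ mobilization in an Aequorin cell line expressing recombinant MCH-1 receptor, run by a contract lab.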

[16] = Drug level in DIO mouse plasma at 30 mg/kg, po after 6 hrs; assay type: ADME, organism-based; set-up: dose 30 mg/kg, route oral; how it was run: as §3
[17] = system: Mus musculus; assay: Antiobesity activity in diet-induced obese mouse assessed as reduction in body weight at 30 mg/kg qd; assay type: functional; set-up: scale not given: the % may be the effect or the level left
How it was run: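 Male C57BL/6J diet-induced obese mice dosed orally once daily, 30 mg/kg in 1% methylcellulose in water, for 5 days. Body weight tracked daily; % difference from vehicle control on Day 6. Adjusted means, n = 8–10, ANCOVA with Day 1 body weight as covariate, then Dunnett's test.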

[18] = Half life in mouse liver microsome; assay type: ADME; settings: liver microsomes; how it was run: as §2
[19] = Ratio of drug level in brain to plasma in DIO mouse at 30 mg/kg, po; settings: read-out: BPR
[20] = system: panel of 30 GPCRs and transporters (off-target); assay: Inhibition of panel of 30 GPCRs and transporters at 1 uM
[21] = Ratio of drug level in brain to plasma in lean mouse at 10 mg/kg, po; settings: read-out: BPR
[22] = system: Mus musculus; assay: Antiobesity activity in diet-induced obese mouse assessed as reduction in body weight at 30 mg/kg bid; assay type: functional; set-up: scale not given: the % may be the effect or the level left
[23] = biological target: T4, CYP1A2 (Homo sapiens, UniProt P05177); assay: as §1; assay type: ADME
T4 sequence (P05177 whole entry): T2 sequence (P05177 whole entry)

[24] = system: Mus musculus; assay: Antiobesity activity in diet-induced obese mouse assessed as reduction in body weight at 60 mg/kg qd; assay type: functional; set-up: scale not given: the % may be the effect or the level left

CSc1ccc(-c2ccn(-c3ccc4c5c(n(C)c4c3)CNCC5)c(=O)c2)cc1
Ki [1]: 8.4 nM

Cn1c2c(c3ccc(-n4ccc(OCc5ccc(Cl)cc5)cc4=O)cc31)CNCC2
Ki [1]: 4.2 nM

Cn1c2c(c3ccc(-n4ccc(OCc5ccccc5)cc4=O)cc31)CNCC2
IC50 [2]: 68000 nM
remaining at 1 h [3]: 98.4%
IC50 [4]: > 10000 nM
Ki [1]: 3.8 nM
IC50 [5]: > 10000 nM
solubility at 24 h [6]: 470 µM (≈ 181 µg/mL)
IC50 [7]: > 10000 nM
IC50 [8]: > 10000 nM
half-life [9]: 7.7 h
IC50 [10]: > 10000 nM

Cn1c2c(c3ccc(-n4ccc(OCc5ccc(C(F)(F)F)cc5)cc4=O)cc31)CNCC2
Ki [1]: 6.7 nM

Cn1c2c(c3ccc(-n4ccc(-c5ccc(Cl)cc5Cl)cc4=O)cc31)CNCC2
Ki [1]: 7.2 nM

COc1ccc(-c2ccn(-c3ccc4c5c(n(C)c4c3)CNCC5)c(=O)c2)c(C)c1
Ki [1]: 14 nM

COc1ccc(-c2ccn(-c3ccc4c5c(n(C)c4c3)CNCC5)c(=O)c2)cc1
Ki [1]: 14 nM

CN1CCc2c(c3ccc(-n4ccc(-c5ccc(F)cc5)cc4=O)cc3n2C)C1
Ki [1]: 7.8 nM

COc1ccc(-c2ccn(-c3ccc4c5c(n(C)c4c3)CCNC5)c(=O)c2)c(C)c1
Ki [1]: 7.6 nM

CC(=O)N1CCc2c(c3ccc(-n4ccc(OCc5ccccc5)cc4=O)cc3n2C)C1
Ki [1]: 168 nM

CN1CCc2c(n(C)c3cc(-n4ccc(-c5ccc(Cl)cc5)cc4=O)ccc23)C1
Ki [1]: 5.6 nM

CN1CCc2c(n(C)c3cc(-n4ccc(-c5ccc(Cl)cc5Cl)cc4=O)ccc23)C1
Ki [1]: 14 nM

CN1CCc2c(n(C)c3cc(-n4ccc(-c5ccc(F)cn5)cc4=O)ccc23)C1
Ki [1]: 708 nM

CSc1ccc(-c2ccn(-c3ccc4c5c(n(C)c4c3)CCNC5)c(=O)c2)cc1
Ki [1]: 2.4 nM

CN1CCc2c(n(C)c3cc(-n4ccc(OCc5ccc(Cl)cc5)cc4=O)ccc23)C1
Ki [1]: 7.6 nM

COc1ccc(-c2ccn(-c3ccc4c5c(n(C)c4c3)CCNC5)c(=O)c2)cc1
Ki [1]: 2.6 nM

Cn1c2c(c3ccc(-n4ccc(OCc5ccccc5)cc4=O)cc31)CCNC2
IC50 [2]: 12000 nM
concentration at 6 h [11]: 4010 ng/mL
IC50 [4]: > 10000 nM
Ki [1]: 4.9 nM
IC50 [5]: > 10000 nM
solubility at 24 h [6]: > 500 µM
AUC(0-t) at 6 h [12]: 41300 ng·h/mL
pKa [13]: 8.81
fraction unbound [14]: 0.059
IC50 [15]: 14.4 nM
concentration at 6 h [16]: 8030 ng/mL
half-life [9]: 7.5 h
IC50 [10]: > 10000 nM
Activity [17]: 9.1%
half-life [18]: 8.03 h
Kp [19]: 0.51

Cn1c2c(c3ccc(-n4ccc(-c5ccc(Cl)cc5)cc4=O)cc31)CCNC2
Ki [1]: 11 nM

Cn1c2c(c3ccc(-n4ccc(-c5ccc(C(F)(F)F)cc5)cc4=O)cc31)CCNC2
Ki [1]: 11 nM

CN1CCc2c(c3ccc(-n4ccc(OCc5ccccc5)cc4=O)cc3n2C)C1
IC50 [2]: 67000 nM
IC50 [4]: > 10000 nM
Ki [1]: 4.5 nM
IC50 [5]: > 10000 nM
inhibition [20]: < 55%
solubility at 24 h [6]: 110 µM (≈ 43.9 µg/mL)
AUC(0-t) at 6 h [12]: 27000 ng·h/mL
fraction unbound [14]: 0.016
concentration at 6 h [16]: 5030 ng/mL
Kp [21]: 0.9
half-life [9]: 12.8 h
IC50 [10]: > 10000 nM
Activity [17]: 7.2%
half-life [18]: > 16.7 h

CN1CCc2c(n(C)c3cc(-n4ccc(OCc5ccc(C(F)(F)F)cc5)cc4=O)ccc23)C1
Ki [1]: 25 nM

O=c1cc(OCc2ccccc2)ccn1-c1ccc2c(cnn2CCN2CCCC2)c1
Activity [22]: 6%
concentration at 6 h [11]: 1380 ng/mL
IC50 [23]: > 10000 nM
AUC(0-t) at 6 h [12]: 14800 ng·h/mL
pKa [13]: 8.63
fraction unbound [14]: 0.086
concentration at 6 h [16]: 1950 ng/mL
Activity [24]: 2.8%
Kp [19]: 0.72

CN1CCc2c(n(C)c3cc(-n4ccc(OCc5ccccc5)cc4=O)ccc23)C1
IC50 [2]: 24000 nM
IC50 [4]: > 10000 nM
Ki [1]: 5.2 nM
IC50 [5]: > 10000 nM
solubility at 24 h [6]: 93 µM (≈ 37.2 µg/mL)
half-life [9]: > 16.7 h
IC50 [10]: > 10000 nM
half-life [18]: 1.05 h

Cn1c2c(c3ccc(-n4ccc(-c5ccc(C(F)(F)F)cc5)cc4=O)cc31)CNCC2
Ki [1]: 4.2 nM

Cn1c2c(c3ccc(-n4ccc(-c5ccc(Cl)cn5)cc4=O)cc31)CCNC2
Ki [1]: 128 nM

Cn1c2c(c3ccc(-n4ccc(OCc5ccccc5)cc4=O)cc31)CN(CCO)CC2
Ki [1]: 3.6 nM

Cn1c2c(c3ccc(-n4ccc(-c5ccc(Cl)cc5)cc4=O)cc31)CNCC2
Ki [1]: 2.7 nM

Cn1c2c(c3ccc(-n4ccc(-c5ccccc5)cc4=O)cc31)CNCC2
Ki [1]: 15 nM

COc1cc(Cl)ccc1-c1ccn(-c2ccc3c4c(n(C)c3c2)CNCC4)c(=O)c1
Ki [1]: 17 nM

COc1cc(Cl)ccc1-c1ccn(-c2ccc3c4c(n(C)c3c2)CCNC4)c(=O)c1
Ki [1]: 7 nM
